{"source": "ChEMBL document CHEMBL3352189", "about": "(J Med Chem, 2014)", "key": {"[1]": {"tested_on": "Venezuelan equine encephalitis virus", "test": "Antiviral activity against Venezuelan equine encephalitis virus TC83 infected in C3H/HeN mouse assessed as mouse survival at […], ip BID for 4 days dosed 4 hrs before viral infection (reference value: 14%)", "type": "functional", "settings": "route intraperitoneal"}, "Mus musculus": {"tested_on": "Mus musculus", "test": "Toxicity in Venezuelan equine encephalitis virus TC83 infected C3H/HeN mouse assessed as induction of ruffled fur at 5 mg/kg/day, ip BID for 4 days", "type": "organism-based", "parameters": "route intraperitoneal", "settings": "in vivo, 96 h"}, "[2]": {"biological_target": "Adenosine receptor A2a (Homo sapiens) (UniProt P29274)", "sequence (P29274 whole entry)": "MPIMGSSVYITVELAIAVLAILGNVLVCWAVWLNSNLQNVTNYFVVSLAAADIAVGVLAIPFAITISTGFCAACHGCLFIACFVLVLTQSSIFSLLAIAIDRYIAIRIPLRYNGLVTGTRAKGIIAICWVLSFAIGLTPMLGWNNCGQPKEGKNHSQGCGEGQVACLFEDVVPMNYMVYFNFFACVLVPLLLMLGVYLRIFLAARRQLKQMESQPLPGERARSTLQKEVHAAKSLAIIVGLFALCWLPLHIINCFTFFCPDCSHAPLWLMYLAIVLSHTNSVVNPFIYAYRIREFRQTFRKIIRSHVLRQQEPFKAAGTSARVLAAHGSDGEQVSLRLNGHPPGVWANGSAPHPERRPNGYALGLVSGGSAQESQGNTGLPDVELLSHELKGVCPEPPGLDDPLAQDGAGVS", "test": "Displacement of [3H]CGS-21680 from human adenosine A2A receptor at 10 uM"}, "[3]": {"biological_target": "Alpha-2A adrenergic receptor (Homo sapiens) (UniProt P08913)", "test": "Displacement of [3H]MK-912 from human adrenergic alpha2A receptor at 10 uM"}, "[4]": {"biological_target": "B2 bradykinin receptor (Homo sapiens) (UniProt P30411)", "sequence (P30411 whole entry)": "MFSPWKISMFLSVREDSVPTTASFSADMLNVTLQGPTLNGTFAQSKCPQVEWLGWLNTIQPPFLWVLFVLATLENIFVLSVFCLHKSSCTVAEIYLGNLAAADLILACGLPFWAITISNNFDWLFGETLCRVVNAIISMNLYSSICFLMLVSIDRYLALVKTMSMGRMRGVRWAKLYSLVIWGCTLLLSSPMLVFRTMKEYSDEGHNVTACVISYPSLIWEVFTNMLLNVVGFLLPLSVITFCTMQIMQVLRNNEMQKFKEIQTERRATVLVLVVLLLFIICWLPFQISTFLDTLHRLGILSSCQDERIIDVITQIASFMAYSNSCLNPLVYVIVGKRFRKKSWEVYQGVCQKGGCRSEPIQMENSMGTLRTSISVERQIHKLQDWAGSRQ", "test": "Displacement of [3H]bradykinin from human bradykinin B2 receptor at 10 uM"}, "Rattus norvegicus [5]": {"species_on_record": "Rattus norvegicus", "test": "Displacement of [125I]omega-Conotoxin GVIA from rat N-type calcium channel at 10 uM"}, "[6]": {"biological_target": "D(3) dopamine receptor (Homo sapiens) (UniProt P35462)", "sequence (P35462 whole entry)": "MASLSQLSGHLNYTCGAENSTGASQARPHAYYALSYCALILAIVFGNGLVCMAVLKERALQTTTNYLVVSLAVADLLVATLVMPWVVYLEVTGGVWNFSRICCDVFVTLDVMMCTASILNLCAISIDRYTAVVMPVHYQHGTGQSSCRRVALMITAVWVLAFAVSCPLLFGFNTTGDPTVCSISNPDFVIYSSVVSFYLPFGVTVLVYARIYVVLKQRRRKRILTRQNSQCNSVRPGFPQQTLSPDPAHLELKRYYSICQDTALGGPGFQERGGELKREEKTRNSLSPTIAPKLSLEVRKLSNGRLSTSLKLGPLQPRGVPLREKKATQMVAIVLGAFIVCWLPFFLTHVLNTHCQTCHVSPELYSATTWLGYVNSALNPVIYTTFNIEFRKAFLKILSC", "test": "Displacement of [3H]spiperone from human dopamine D3 receptor at 10 uM"}, "[7]": {"biological_target": "D(4) dopamine receptor (Homo sapiens) (UniProt P21917)", "sequence (P21917 whole entry)": "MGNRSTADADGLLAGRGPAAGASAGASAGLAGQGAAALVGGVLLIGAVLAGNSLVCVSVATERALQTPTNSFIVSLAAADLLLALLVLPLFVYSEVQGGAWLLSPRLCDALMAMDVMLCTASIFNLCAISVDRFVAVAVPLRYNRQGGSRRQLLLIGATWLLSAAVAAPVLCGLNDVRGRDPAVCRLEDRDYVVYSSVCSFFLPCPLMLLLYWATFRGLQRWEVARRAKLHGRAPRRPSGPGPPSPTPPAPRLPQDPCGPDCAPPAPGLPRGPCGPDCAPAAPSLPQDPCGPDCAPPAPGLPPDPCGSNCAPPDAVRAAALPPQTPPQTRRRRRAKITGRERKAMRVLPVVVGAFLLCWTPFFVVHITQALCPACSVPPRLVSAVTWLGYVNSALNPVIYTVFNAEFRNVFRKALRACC", "test": "Displacement of [3H]spiperone from human dopamine D4.2 receptor at 10 uM"}, "[8]": {"biological_target": "Endothelin-1 receptor (Homo sapiens) (UniProt P25101)", "sequence (P25101 whole entry)": "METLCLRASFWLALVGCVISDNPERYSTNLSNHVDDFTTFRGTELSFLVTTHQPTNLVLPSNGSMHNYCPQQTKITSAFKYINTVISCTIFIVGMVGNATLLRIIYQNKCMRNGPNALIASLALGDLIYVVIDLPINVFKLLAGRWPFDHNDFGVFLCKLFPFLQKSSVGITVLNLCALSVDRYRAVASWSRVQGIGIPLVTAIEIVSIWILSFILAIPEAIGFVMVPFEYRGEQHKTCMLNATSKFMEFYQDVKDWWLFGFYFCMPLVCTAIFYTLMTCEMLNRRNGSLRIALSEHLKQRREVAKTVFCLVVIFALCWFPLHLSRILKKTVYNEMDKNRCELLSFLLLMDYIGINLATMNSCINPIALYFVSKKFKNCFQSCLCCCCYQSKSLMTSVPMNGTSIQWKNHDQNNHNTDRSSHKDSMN", "test": "Displacement of [125I]endothelin-1 from human ETA receptor at 10 uM"}, "[9]": {"biological_target": "Endothelin receptor type B (Homo sapiens) (UniProt P24530)", "sequence (P24530 whole entry)": "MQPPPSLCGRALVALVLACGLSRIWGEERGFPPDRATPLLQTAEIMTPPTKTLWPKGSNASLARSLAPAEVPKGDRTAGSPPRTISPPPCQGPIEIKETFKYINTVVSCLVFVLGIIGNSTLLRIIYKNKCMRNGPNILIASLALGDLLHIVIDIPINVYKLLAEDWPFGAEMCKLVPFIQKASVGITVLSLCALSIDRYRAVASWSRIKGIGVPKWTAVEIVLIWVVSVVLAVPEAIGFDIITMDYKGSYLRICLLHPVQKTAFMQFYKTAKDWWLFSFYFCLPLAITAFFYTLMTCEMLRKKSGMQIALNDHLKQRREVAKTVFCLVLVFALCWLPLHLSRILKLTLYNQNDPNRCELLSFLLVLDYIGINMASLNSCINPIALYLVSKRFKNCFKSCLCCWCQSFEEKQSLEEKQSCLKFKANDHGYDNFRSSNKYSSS", "test": "Displacement of [125I]endothelin-1 from human ETB receptor at 10 uM"}, "[10]": {"biological_target": "GABA-A receptor; anion channel (Homo sapiens) (UniProt P14867+P47870+P18507+P28472+P48169+Q99928+Q9UN88+P34903+O00591+O14764+Q8N1C3+P18505+P78334+P47869+P31644+Q16445)", "test": "Displacement of ABC from rat GABAA receptor central muscimol site at 10 uM", "type": "protein-complex assay", "settings": "target entry is the homologue from another species"}, "Rattus norvegicus [11]": {"species_on_record": "Rattus norvegicus", "test": "Displacement of [3H]kainic acid from rat kainate receptor at 10 uM"}, "[12]": {"biological_target": "Glutamate NMDA receptor (Rattus norvegicus) (UniProt P35439+Q00959+Q00960+Q00961+Q62645+Q8VHN2+Q9R1M7)", "test": "Displacement of [3H]CGP-39653 from rat NMDA receptor agonist binding site binding site at 10 uM", "type": "protein-complex assay"}, "[13]": {"biological_target": "Histamine H2 receptor (Homo sapiens) (UniProt P25021)", "sequence (P25021 whole entry)": "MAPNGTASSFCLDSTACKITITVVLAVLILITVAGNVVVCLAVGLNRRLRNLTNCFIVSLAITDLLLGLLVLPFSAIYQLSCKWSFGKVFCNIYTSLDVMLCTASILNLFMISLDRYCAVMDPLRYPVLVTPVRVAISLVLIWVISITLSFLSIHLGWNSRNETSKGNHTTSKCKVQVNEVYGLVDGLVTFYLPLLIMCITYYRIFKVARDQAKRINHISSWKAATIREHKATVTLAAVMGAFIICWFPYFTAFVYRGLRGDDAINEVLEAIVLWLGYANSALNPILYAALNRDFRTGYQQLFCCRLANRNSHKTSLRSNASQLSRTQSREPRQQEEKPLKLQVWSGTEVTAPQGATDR", "test": "Displacement of [3H]N-alpha-Methylhistamine from human histamine H3 receptor at 10 uM"}, "[14]": {"biological_target": "Muscarinic acetylcholine receptor M2 (Homo sapiens) (UniProt P08172)", "test": "Displacement of [3H]N-Methylscopolamine from human muscarinic M2 receptor at 10 uM"}, "[15]": {"biological_target": "Neuropeptide Y receptor type 2 (Homo sapiens) (UniProt P49146)", "sequence (P49146 whole entry)": "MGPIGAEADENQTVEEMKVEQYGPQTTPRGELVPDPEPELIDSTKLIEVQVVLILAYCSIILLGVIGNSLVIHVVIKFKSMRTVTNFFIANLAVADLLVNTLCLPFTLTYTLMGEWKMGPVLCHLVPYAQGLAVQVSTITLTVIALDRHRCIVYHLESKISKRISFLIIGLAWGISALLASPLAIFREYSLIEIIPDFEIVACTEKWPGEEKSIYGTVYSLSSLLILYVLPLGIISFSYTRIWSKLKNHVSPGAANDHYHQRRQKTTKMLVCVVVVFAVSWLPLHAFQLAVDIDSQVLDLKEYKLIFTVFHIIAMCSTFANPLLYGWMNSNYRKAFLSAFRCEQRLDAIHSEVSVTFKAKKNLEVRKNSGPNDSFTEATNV", "test": "Displacement of [125I]Peptide YY from human neuropeptide Y Y2 receptor at 10 uM"}, "[16]": {"biological_target": "Mu-type opioid receptor (Homo sapiens) (UniProt P35372)", "sequence (P35372 whole entry)": "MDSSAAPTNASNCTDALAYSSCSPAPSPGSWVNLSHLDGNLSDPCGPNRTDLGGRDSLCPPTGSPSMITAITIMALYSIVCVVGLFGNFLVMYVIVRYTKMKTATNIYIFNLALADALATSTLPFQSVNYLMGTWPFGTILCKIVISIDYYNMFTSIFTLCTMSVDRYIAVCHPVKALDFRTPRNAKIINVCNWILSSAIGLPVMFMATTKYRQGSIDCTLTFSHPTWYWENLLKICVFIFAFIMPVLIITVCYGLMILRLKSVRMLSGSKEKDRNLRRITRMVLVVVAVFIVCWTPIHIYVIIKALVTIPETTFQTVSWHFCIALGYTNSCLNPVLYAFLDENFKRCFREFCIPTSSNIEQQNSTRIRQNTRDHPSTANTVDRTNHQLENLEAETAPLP", "test": "Displacement of [3H]diprenorphine from human mu opiate receptor at 10 uM"}, "[17]": {"biological_target": "Platelet-activating factor receptor (Homo sapiens) (UniProt P25105)", "sequence (P25105 whole entry)": "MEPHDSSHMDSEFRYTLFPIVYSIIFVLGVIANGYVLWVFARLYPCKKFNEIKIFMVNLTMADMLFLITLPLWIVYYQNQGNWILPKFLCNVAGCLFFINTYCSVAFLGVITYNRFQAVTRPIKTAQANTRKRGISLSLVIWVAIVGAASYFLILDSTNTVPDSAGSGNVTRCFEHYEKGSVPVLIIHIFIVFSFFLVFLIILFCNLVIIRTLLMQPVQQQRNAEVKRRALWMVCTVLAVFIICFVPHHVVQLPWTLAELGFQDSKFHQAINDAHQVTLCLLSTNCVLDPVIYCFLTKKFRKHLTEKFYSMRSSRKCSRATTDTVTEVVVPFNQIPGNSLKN", "test": "Displacement of [3H]PAF from human PAF receptor at 10 uM"}, "[18]": {"biological_target": "Prostaglandin E2 receptor EP4 subtype (Homo sapiens) (UniProt P35408)", "test": "Displacement of [3H]prostaglandin E2 from human EP4 […] at 10 uM"}, "[19]": {"biological_target": "5-hydroxytryptamine receptor 1A (Homo sapiens) (UniProt P08908)", "sequence (P08908 whole entry)": "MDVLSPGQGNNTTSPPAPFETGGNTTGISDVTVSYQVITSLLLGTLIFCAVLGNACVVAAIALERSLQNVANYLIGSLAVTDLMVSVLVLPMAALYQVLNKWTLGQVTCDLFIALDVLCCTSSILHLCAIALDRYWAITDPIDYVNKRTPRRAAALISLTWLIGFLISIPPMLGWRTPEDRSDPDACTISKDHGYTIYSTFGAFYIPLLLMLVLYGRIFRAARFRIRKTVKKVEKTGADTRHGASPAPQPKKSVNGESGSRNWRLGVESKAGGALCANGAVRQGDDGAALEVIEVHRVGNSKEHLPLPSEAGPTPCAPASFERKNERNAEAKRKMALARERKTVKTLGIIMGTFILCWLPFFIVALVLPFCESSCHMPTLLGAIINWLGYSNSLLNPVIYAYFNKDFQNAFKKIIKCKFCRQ", "test": "Displacement of [3H]8-OH-DPAT from human 5HT1A receptor at 10 uM"}, "[20]": {"biological_target": "5-hydroxytryptamine receptor 2B (Homo sapiens) (UniProt P41595)", "test": "Displacement of [3H]lysergic acid diethylamide from human 5HT2B receptor at 10 uM"}, "Rattus norvegicus [21]": {"species_on_record": "Rattus norvegicus", "test": "Displacement of [125I]triiodothyronine from rat thyroid hormone receptor 10 uM"}, "[22]": {"test": "Cytotoxicity against african green monkey Vero 76 cells after 3 days by Celltiter-Glo reagent based assay", "type": "cell-based", "settings": "chlorocebus sabaeus, vero 76, 72 h", "how_it_was_run": "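Vero 76 cells were seeded overnight at 12 000/well and given an 8-point 2-fold compound series (20 mM DMSO stock) in EMEM/10% FBS with no virus. Viability was read by CellTiter-Glo after 3 days relative to untreated cells. Run in duplicate; CC50 from a four-parameter logistic or sigmoidal fit.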"}, "[23]": {"test": "Stability in pH 7.4 PBS buffer assessed as parent compound remaining", "type": "physicochemical", "how_it_was_run": "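Aqueous stability measured after 48 h incubation, in PBS pH 7.4 or in 1:1 PBS/acetonitrile; reported as % parent remaining.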"}, "[24]": {"test": "Protein binding in human plasma at 10 uM", "type": "ADME, cell-free", "settings": "read-out: PPB (converted)"}, "[25]": {"test": "Hepatotoxicity in human Fa2N-4 cells", "type": "toxicity, cell-based", "settings": "read-out: LD50 (the source's name)"}, "Cytochrome P450 1A2": {"biological_target": "Cytochrome P450 1A2 (Homo sapiens, UniProt P05177)", "sequence (P05177 whole entry)": "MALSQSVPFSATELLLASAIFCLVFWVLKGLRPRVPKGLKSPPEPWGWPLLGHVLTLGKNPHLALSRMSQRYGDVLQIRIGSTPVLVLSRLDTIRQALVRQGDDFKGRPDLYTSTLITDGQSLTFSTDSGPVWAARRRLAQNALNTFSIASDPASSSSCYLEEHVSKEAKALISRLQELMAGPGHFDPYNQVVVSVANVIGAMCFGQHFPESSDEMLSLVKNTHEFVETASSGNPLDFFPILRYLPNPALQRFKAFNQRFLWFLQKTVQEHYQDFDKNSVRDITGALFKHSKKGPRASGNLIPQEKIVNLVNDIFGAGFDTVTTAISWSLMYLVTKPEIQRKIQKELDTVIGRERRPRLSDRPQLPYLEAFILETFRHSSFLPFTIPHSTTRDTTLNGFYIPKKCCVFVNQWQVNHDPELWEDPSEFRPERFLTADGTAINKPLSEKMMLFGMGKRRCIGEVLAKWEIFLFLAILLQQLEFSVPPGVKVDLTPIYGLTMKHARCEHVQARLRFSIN", "test": "Inhibition of human CYP1A2 at 10 uM", "type": "ADME", "how_it_was_run": "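Human CYP inhibition run with reference inhibitors as controls: α-naphthoflavone for CYP1A2 and ketoconazole for CYP3A4.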"}, "[26]": {"test": "Plasma concentration in C57BL/6 mouse at 5 mg/kg, ip administered as single dose measured after 120 mins by LC/MS analysis based RACE assay", "type": "ADME, organism-based", "parameters": "dose 5 mg/kg, route intraperitoneal", "how_it_was_run": "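Single intraperitoneal dose of 1, 5 or 10 mg/kg given to C57BL/6 mice, 3 mice per dose and time point, with a vehicle-control cohort. Plasma was sampled at 20 and 120 min post-dose and drug level measured by LC/MS. Each time point averaged two injections (<20% difference); values are means ± standard deviation in μM.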"}, "[27]": {"test": "Drug concentration in C57BL/6 mouse brain at 1 mg/kg, ip administered as single dose measured after 120 mins by LC/MS analysis based RACE assay", "type": "ADME, organism-based", "parameters": "dose 1 mg/kg, route intraperitoneal", "settings": "read-out: Drug uptake", "how_it_was_run": "(§1)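 Brain tissue taken at the terminal 120 min point after one intraperitoneal dose (1, 5 or 10 mg/kg) in C57BL/6 mice, 3 per group, with a vehicle cohort. Drug level measured by LC/MS, averaging two injections per sample; reported as mean ± standard deviation, μM.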"}, "[28]": {"test": "Drug concentration in C57BL/6 mouse brain at 5 mg/kg, ip administered as single dose measured after 120 mins by LC/MS analysis based RACE assay", "type": "ADME, organism-based", "parameters": "dose 5 mg/kg, route intraperitoneal", "settings": "read-out: Drug uptake", "how_it_was_run": "as §1"}, "[29]": {"test": "Drug concentration in C57BL/6 mouse brain at 10 mg/kg, ip administered as single dose measured after 120 mins by LC/MS analysis based RACE assay", "type": "ADME, organism-based", "parameters": "dose 10 mg/kg, route intraperitoneal", "settings": "read-out: Drug uptake", "how_it_was_run": "as §1"}}}
{"compound": "CN1CCN(C)/C(=N/c2ccc([N+](=O)[O-])cc2C(=O)Nc2ccccc2)C1", "values": [{"measurement": "survival at […]", "setting": "[1]", "result": 127, "unit": "%"}, {"measurement": "Activity", "setting": "Mus musculus", "result": "Non-toxic"}, {"measurement": "inhibition", "setting": "[2]", "result": 17, "unit": "%"}, {"measurement": "inhibition", "setting": "[3]", "result": -0.5, "unit": "%"}, {"measurement": "inhibition", "setting": "[4]", "result": 3.4, "unit": "%"}, {"measurement": "inhibition", "setting": "Rattus norvegicus [5]", "result": 22.7, "unit": "%"}, {"measurement": "inhibition", "setting": "[6]", "result": -1.53, "unit": "%"}, {"measurement": "inhibition", "setting": "[7]", "result": 11.2, "unit": "%"}, {"measurement": "inhibition", "setting": "[8]", "result": 7.78, "unit": "%"}, {"measurement": "inhibition", "setting": "[9]", "result": 8.32, "unit": "%"}, {"measurement": "inhibition", "setting": "[10]", "result": 0.52, "unit": "%"}, {"measurement": "inhibition", "setting": "Rattus norvegicus [11]", "result": 22.3, "unit": "%"}, {"measurement": "inhibition", "setting": "[12]", "result": -2.6, "unit": "%"}, {"measurement": "inhibition", "setting": "[13]", "result": 15.8, "unit": "%"}, {"measurement": "inhibition", "setting": "[14]", "result": 2.1, "unit": "%"}, {"measurement": "inhibition", "setting": "[15]", "result": -6.1, "unit": "%"}, {"measurement": "inhibition", "setting": "[16]", "result": 25.4, "unit": "%"}, {"measurement": "inhibition", "setting": "[17]", "result": 7.04, "unit": "%"}, {"measurement": "inhibition", "setting": "[18]", "result": 4.82, "unit": "%"}, {"measurement": "inhibition", "setting": "[19]", "result": 2.12, "unit": "%"}, {"measurement": "inhibition", "setting": "[20]", "result": 10, "unit": "%"}, {"measurement": "inhibition", "setting": "Rattus norvegicus [21]", "result": 1.61, "unit": "%"}, {"measurement": "CC50", "setting": "[22]", "result": "> 50", "unit": "µM"}, {"measurement": "Stability", "setting": "[23]", "result": 82.9, "unit": "%"}, {"measurement": "fraction unbound at 10 µM", "setting": "[24]", "result": 0.23}, {"measurement": "CC50", "setting": "[25]", "result": "> 250", "unit": "µM"}, {"measurement": "inhibition (INH)", "setting": "Cytochrome P450 1A2", "result": 1.5, "unit": "%"}, {"measurement": "concentration at 2 h", "setting": "[26]", "result": 290, "unit": "nM"}, {"measurement": "concentration at 2 h", "setting": "[27]", "result": 190, "unit": "nM"}, {"measurement": "concentration at 2 h", "setting": "[28]", "result": 210, "unit": "nM"}, {"measurement": "concentration at 2 h", "setting": "[29]", "result": 350, "unit": "nM"}]}
